In ChEMBL document CHEMBL1123282, “Antiinflammatory activity of substituted 6-hydroxypyrimido[2,1-f]purine-2,4,8(1H,3H,9H)-triones. Atypical nonsteroidal antiinflammatory agents” (J Med Chem, 1986):
Several values for one entry are separate records, joined by “and”; a condition that tells them apart may be missing. Identical values can stand only once.

Assays:
[1] = tested on: Rattus norvegicus; test: In vivo antiinflammatory activity against rats by RPAR(reverse passive Arthus reaction) synovitis method; format: functional; set-up: concentration or dose not given beside the values
Summary of the method: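 Lewis rats, oral drug or placebo 1 h before iv BSA (2.28 mg in saline), then intraarticular rabbit anti-BSA (0.54 mg) into one knee and saline into the other, under light anesthesia. Second oral dose at 3 h; the total of both doses is the calculated dose. About 17 h after induction, subpatellar tissue with synovium is excised and weighed. Response is antibody-minus-saline knee weight, tested by analysis of variance.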

[2] = tested on: Rattus norvegicus; test: Compound was tested in vivo for antiinflammatory activity against chronic adjuvant arthritic rat by prophylactic inhibition 1 degree paw after peroral administration of 25 mg/kg of dose; format: functional; settings: route oral
[3] = tested on: Rattus norvegicus; test: Compound was tested in vivo for antiinflammatory activity against chronic adjuvant arthritic rat by prophylactic inhibition 2 degree paw after peroral administration of 25 mg/kg of dose; format: functional; settings: route oral
[4] = target: T1, Polyunsaturated fatty acid 5-lipoxygenase (Rattus norvegicus) (UniProt P12527); test: In vitro inhibitory activity against Lipoxygenase in rat neutrophils at a dose of 50 uM
T1 sequence (whole entry): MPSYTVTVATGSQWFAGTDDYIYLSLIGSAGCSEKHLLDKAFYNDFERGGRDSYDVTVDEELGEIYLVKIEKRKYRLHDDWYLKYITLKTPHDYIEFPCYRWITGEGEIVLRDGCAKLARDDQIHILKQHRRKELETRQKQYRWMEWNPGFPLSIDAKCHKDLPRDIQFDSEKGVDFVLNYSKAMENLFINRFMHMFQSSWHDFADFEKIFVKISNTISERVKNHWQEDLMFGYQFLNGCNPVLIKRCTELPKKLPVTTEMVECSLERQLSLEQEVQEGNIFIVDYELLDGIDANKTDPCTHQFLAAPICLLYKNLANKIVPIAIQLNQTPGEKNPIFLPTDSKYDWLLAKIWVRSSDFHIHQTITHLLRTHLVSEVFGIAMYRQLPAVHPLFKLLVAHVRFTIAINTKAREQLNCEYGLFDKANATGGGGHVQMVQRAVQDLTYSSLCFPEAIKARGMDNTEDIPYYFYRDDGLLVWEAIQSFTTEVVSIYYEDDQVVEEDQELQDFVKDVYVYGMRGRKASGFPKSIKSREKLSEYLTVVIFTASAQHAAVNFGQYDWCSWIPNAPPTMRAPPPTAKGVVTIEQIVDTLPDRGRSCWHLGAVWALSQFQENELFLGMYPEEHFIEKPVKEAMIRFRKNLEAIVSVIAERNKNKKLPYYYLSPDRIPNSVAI
Summary of the method: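 Neutrophils come from the 4 h pleural exudate of male Wistar-Lewis rats given iv BSA plus intrapleural rabbit anti-BSA IgG. Cells are washed, red cells lysed with NH4Cl, and resuspended at about 5×10^6 cells/0.1 mL in Tris pH 7.4 with NaCl and 1 mM CaCl2. Cells are preincubated with compound 4 min at room temperature.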

[5] = tested on: Rattus norvegicus; test: Tested in vivo for antiinflammatory activity against chronic adjuvant arthritic rat by prophylactic inhibition 1 degree paw after peroral administration of 10 mg/kg of dose; format: functional; settings: route oral
Summary of the method: (§1)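 Prophylactic regimen, rats. Adjuvant is heat-killed Mycobacterium tuberculosis ground to a fine powder in paraffin oil (6 mg/mL); 0.1 mL is injected into the left hind paw. Oral drug is given 1 h before adjuvant challenge, then for 21 consecutive days; controls receive methyl cellulose. Left (1°) and right (2°) hind paw volumes are measured by plethysmograph.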

[6] = tested on: Rattus norvegicus; test: Tested in vivo for antiinflammatory activity against chronic adjuvant arthritic rat by prophylactic inhibition 2 degree paw after peroral administration of 10 mg/kg of dose; format: functional; settings: route oral; summary of the method: as §1
[7] = target: Cyclooxygenase (Rattus norvegicus) (UniProt P35355+Q63921); test: In vitro inhibitory activity against Prostaglandin G/H synthase in rat neutrophils at a dose of 50 uM

SMILES	Inhibition [1] [%]	further results
CCCCn1c(=O)c2c(nc3n(Cc4ccccc4)c(O)c(C)c(=O)n23)n(CCCC)c1=O	27	–
Cc1c(O)n(Cc2ccccc2)c2nc3c(c(=O)n(C)c(=O)n3C)n2c1=O	8	–
CSc1ccc(Cn2c(O)c(CC=C(C)C)c(=O)n3c4c(=O)n(C)c(=O)n(C)c4nc23)cc1	–	inhibition in vivo at 25 mg/kg [2]: 0%; inhibition in vivo at 25 mg/kg [3]: 63%
COC(=O)Cc1c(O)n(Cc2ccccc2)c2nc3c(c(=O)n(C)c(=O)n3C)n2c1=O	14	–
CCS(=O)(=O)CCc1c(O)n(Cc2ccccc2)c2nc3c(c(=O)n(C)c(=O)n3C)n2c1=O	6	–
CCCc1c(O)n(Cc2ccc(Cl)cc2)c2nc3c(c(=O)n(C)c(=O)n3C)n2c1=O	53	–
Cn1c(=O)c2c(nc3n(Cc4ccccc4)c(O)c(N)c(=O)n23)n(C)c1=O	11	–
CCCCn1c(=O)c2c(nc3n(Cc4ccc(OC)cc4)c(O)c(CCC)c(=O)n23)n(CCCC)c1=O	5	–
CC(C)=CCc1c(O)n(Cc2ccc([S+](C)[O-])cc2)c2nc3c(c(=O)n(C)c(=O)n3C)n2c1=O (configuration not stated)	–	inhibition in vivo at 25 mg/kg [2]: 13%; inhibition in vivo at 25 mg/kg [3]: 47%
CCCc1c(O)n(Cc2ccccn2)c2nc3c(c(=O)n(C)c(=O)n3C)n2c1=O	17	–
Cn1c(=O)c2c(nc3n(Cc4ccccc4)c(O)c(Cc4ccccc4)c(=O)n23)n(C)c1=O	16	–
Cn1c(=O)c2c(nc3n(Cc4ccccc4)c(O)c(C4C=CCCC4)c(=O)n23)n(C)c1=O (configuration not stated)	25	inhibition [4]: 25% and 38%; inhibition in vivo at 10 mg/kg [5]: 8%; inhibition in vivo at 10 mg/kg [6]: 2%; inhibition [7]: 17%
CCCCn1c(=O)c2c(nc3n(Cc4ccccc4)c(O)c(CCC)c(=O)n23)n(CCCC)c1=O	12	–
CCCc1c(O)n(-c2ccc(F)cc2)c2nc3c(c(=O)n(C)c(=O)n3C)n2c1=O	27	–
Cc1c(O)n(Cc2ccc(F)cc2)c2nc3c(c(=O)n(C)c(=O)n3C)n2c1=O	36	–
CC(C)c1c(O)n(Cc2ccccc2)c2nc3c(c(=O)n(C)c(=O)n3C)n2c1=O	0	–
CCCCc1c(O)n(-c2ccc(F)cc2)c2nc3c(c(=O)n(C)c(=O)n3C)n2c1=O	26	inhibition in vivo at 10 mg/kg [5]: 29%; inhibition in vivo at 10 mg/kg [6]: 35%
CCCCn1c(=O)c2c(nc3n(Cc4cccs4)c(O)c(CCC)c(=O)n23)n(CCCC)c1=O	14	–
CCSCCc1c(O)n(Cc2ccccc2)c2nc3c(c(=O)n(C)c(=O)n3C)n2c1=O	0	–
CCCCC1C(=O)N(Cc2ccccc2)c2nc3nccnc3n2C1=O (configuration not stated)	15	inhibition in vivo at 10 mg/kg [5]: 0%; inhibition in vivo at 10 mg/kg [6]: 8%

SMILES	Inhibition [1] [%]	further results
Cc1c(O)n(Cc2ccc(Cl)cc2)c2nc3c(c(=O)n(C)c(=O)n3C)n2c1=O	28	–
CC(=O)Nc1c(O)n(Cc2ccccc2)c2nc3c(c(=O)n(C)c(=O)n3C)n2c1=O	20	–
CC(C)c1c(O)n(CCc2ccccc2)c2nc3c(c(=O)n(C)c(=O)n3C)n2c1=O	17	–
CCCCn1c(=O)c2c(nc3n(Cc4ccc(F)cc4)c(O)c(CCC)c(=O)n23)n(CCCC)c1=O	8	–
CCCCc1c(O)n(Cc2ccc(Cl)cc2)c2nc3c(c(=O)n(C)c(=O)n3C)n2c1=O	16	–
C#CCc1c(O)n(Cc2ccccc2)c2nc3c(c(=O)n(C)c(=O)n3C)n2c1=O	27	inhibition [4]: 11% and 7%; inhibition in vivo at 10 mg/kg [5]: 6%; inhibition in vivo at 10 mg/kg [6]: 27%; inhibition [7]: 9%
CCCCn1c(=O)c2c(nc3n(CCc4ccccc4)c(O)c(CCC)c(=O)n23)n(CCCC)c1=O	0	–
CCO/C(O)=c1\c(=O)n(Cc2ccccc2)c2nc3c(c(=O)n(C)c(=O)n3C)n2c1=O	0	–
Cn1c(=O)c2c(nc3n(Cc4ccccc4)c(O)cc(=O)n23)n(C)c1=O	11	–
C/C=C/Cc1c(O)n(Cc2ccccc2)c2nc3c(c(=O)n(C)c(=O)n3C)n2c1=O	12	inhibition [4]: 26% and 29%; inhibition in vivo at 10 mg/kg [5]: 17%; inhibition in vivo at 10 mg/kg [6]: 24%; inhibition [7]: 49%
Cn1c(=O)c2c(nc3n(Cc4ccccc4)c(O)c(CCO)c(=O)n23)n(C)c1=O	17	–
COc1ccc(Cn2c(O)c(CC=C(C)C)c(=O)n3c4c(=O)n(C)c(=O)n(C)c4nc23)cc1	10	inhibition [4]: 0% and 15%; inhibition [7]: 73%
CCCCc1c(O)n(Cc2ccccc2)c2nccn2c1=O	17	–
Cc1c(O)n(-c2ccccc2)c2nc3c(c(=O)n(C)c(=O)n3C)n2c1=O	14	–
CC(=O)OCCc1c(O)n(Cc2ccccc2)c2nc3c(c(=O)n(C)c(=O)n3C)n2c1=O	1	–
CCCCC1C(=O)N(Cc2ccccc2)c2nc3ccccc3n2C1=O (configuration not stated)	0	–
CCCCc1c(O)n(Cc2ccc(F)cc2)c2nc3c(c(=O)n(CCCC)c(=O)n3CCCC)n2c1=O	6	–
CCCCc1c(O)n(-c2ccccc2)c2nc3c(c(=O)n(C)c(=O)n3C)n2c1=O	11	–
CCCc1c(O)n(-c2ccccc2)c2nc3c(c(=O)n(C)c(=O)n3C)n2c1=O	11	–
CCOC(=O)c1ccc(Cn2c(O)c(CC=C(C)C)c(=O)n3c4c(=O)n(C)c(=O)n(C)c4nc23)cc1	–	inhibition in vivo at 25 mg/kg [2]: 0%; inhibition in vivo at 25 mg/kg [3]: 10%

SMILES	Inhibition [1] [%]	further results
CCOCCc1c(O)n(Cc2ccccc2)c2nc3c(c(=O)n(C)c(=O)n3C)n2c1=O	8	–
CCCc1c(O)n(Cc2cccs2)c2nc3c(c(=O)n(C)c(=O)n3C)n2c1=O	9	inhibition in vivo at 10 mg/kg [5]: 20%; inhibition in vivo at 10 mg/kg [6]: 9%
CCCCCCn1c(O)c(CCC)c(=O)n2c3c(=O)n(C)c(=O)n(C)c3nc12	37	inhibition in vivo at 10 mg/kg [5]: 28%; inhibition in vivo at 10 mg/kg [6]: 43%
Cc1c(O)n(CCc2ccccc2)c2nc3c(c(=O)n(C)c(=O)n3C)n2c1=O	14	–
CCCc1c(O)n(Cc2ccc(OC)cc2)c2nc3c(c(=O)n(C)c(=O)n3C)n2c1=O	11	–
Cn1c(=O)c2c(nc3n(Cc4ccccc4)c(O)c(CC(=O)O)c(=O)n23)n(C)c1=O	11	–
C#CCc1c(O)n(Cc2ccc(F)cc2)c2nc3c(c(=O)n(C)c(=O)n3C)n2c1=O	24	inhibition in vivo at 25 mg/kg [2]: 10%; inhibition [4]: 8% and 5%; inhibition in vivo at 25 mg/kg [3]: 19%; inhibition [7]: 3%
CCCc1c(O)n(CCc2ccccc2)c2nc3c(c(=O)n(C)c(=O)n3C)n2c1=O	27	inhibition in vivo at 10 mg/kg [5]: 14%; inhibition in vivo at 10 mg/kg [6]: 38%
CCCc1c(OC)n2c3c(=O)n(C)c(=O)n(C)c3nc2n(Cc2ccccc2)c1=O	17	–
CC(C)Cc1c(O)n(-c2ccccc2)c2nc3c(c(=O)n(C)c(=O)n3C)n2c1=O	16	–
CN(C)CCc1c(O)n(Cc2ccccc2)c2nc3c(c(=O)n(C)c(=O)n3C)n2c1=O	0	–
Cn1c(=O)c2c(nc3n(Cc4ccc(F)cc4)c(O)c(Cc4ccccc4)c(=O)n23)n(C)c1=O	10	–
CC(C)Cc1c(O)n(Cc2ccccc2)c2nc3c(c(=O)n(C)c(=O)n3C)n2c1=O	17	–
CCCCc1c(O)n(Cc2ccc(Cl)cc2Cl)c2nc3c(c(=O)n(C)c(=O)n3C)n2c1=O	31	inhibition in vivo at 10 mg/kg [5]: 0%; inhibition in vivo at 10 mg/kg [6]: 29%
CCCCc1c(O)n(CC2CCCCC2)c2nc3c(c(=O)n(C)c(=O)n3C)n2c1=O	25	inhibition in vivo at 10 mg/kg [5]: 11%; inhibition in vivo at 10 mg/kg [6]: 34%
CC[S+]([O-])CCc1c(O)n(Cc2ccccc2)c2nc3c(c(=O)n(C)c(=O)n3C)n2c1=O (configuration not stated)	0	–
CCCCC1C(=O)N(Cc2ccccc2)c2nc3ncncc3n2C1=O (configuration not stated)	21	inhibition in vivo at 10 mg/kg [5]: 0%; inhibition in vivo at 10 mg/kg [6]: 26%
CCCCc1c(O)n(Cc2ccc(Cl)c(Cl)c2)c2nc3c(c(=O)n(C)c(=O)n3C)n2c1=O	33	inhibition in vivo at 10 mg/kg [5]: 0%; inhibition in vivo at 10 mg/kg [6]: 17%
